# Laboratory results: ChEMBL document CHEMBL3232844, “Synthesis and structure activity relationships of schweinfurthin indoles” (2014)
# Key:
# Format in all cases: functional
# SR = assay: Cytotoxicity against human SR cells; settings: for CC50: read-out: pLC50 (the source's name) (converted); for TGI: read-out: pTGI (converted)
# In short: (§1)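 Cell line run as part of the 60-cell-line screening panel; growth inhibition was reported as a GI50 for each line.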
# SF-268 = assay: Cytotoxicity against human SF268 cells; settings: for CC50: read-out: pLC50 (the source's name) (converted); for TGI: read-out: pTGI (converted)
# In short: (§2)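 Tested in a 60-cell-line human tumor panel screen; the read-out is growth inhibition, reported as GI50 for each cell line.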
# SW-620 = assay: Cytotoxicity against human SW620 cells; settings: for CC50: read-out: pLC50 (the source's name) (converted); for TGI: read-out: pTGI (converted); in short: as §1
# SK-MEL-28 = assay: Cytotoxicity against human SK-MEL-28 cells; settings: for CC50: read-out: pLC50 (the source's name) (converted); for TGI: read-out: pTGI (converted); in short: as §2
# RPMI-8226 = assay: Cytotoxicity against human RPMI8226 cells; settings: for CC50: read-out: pLC50 (the source's name) (converted); for TGI: read-out: pTGI (converted); in short: as §2
# Malme-3M = assay: Cytotoxicity against human MALME-3M cells; settings: for CC50: read-out: pLC50 (the source's name) (converted); for TGI: read-out: pTGI (converted); in short: as §2
# SN12C = assay: Cytotoxicity against human SN12C cells; settings: for TGI: read-out: pTGI (converted); in short: as §2
# HOP-92 = assay: Cytotoxicity against human HOP92 cells; settings: for CC50: read-out: pLC50 (the source's name) (converted); for TGI: read-out: pTGI (converted); in short: as §2
# [1] = Cytotoxicity against human Hs578T cells; settings: Hs-578T; for TGI: read-out: pTGI (converted); in short: as §2
# IGROV-1 = assay: Cytotoxicity against human IGROV1 cells; settings: for CC50: read-out: pLC50 (the source's name) (converted); for TGI: read-out: pTGI (converted); in short: as §2
# 786-0 = assay: Cytotoxicity against human 786-0 cells; settings: for TGI: read-out: pTGI (converted); in short: as §2
# NCI-H522 = assay: Cytotoxicity against human NCI-H522 cells; settings: for CC50: read-out: pLC50 (the source's name) (converted); for TGI: read-out: pTGI (converted); in short: as §2
# PC-3 = assay: Cytotoxicity against human PC3 cells; settings: for TGI: read-out: pTGI (converted); in short: as §2
# HCT-116 = assay: Cytotoxicity against human HCT116 cells; settings: for CC50: read-out: pLC50 (the source's name) (converted); for TGI: read-out: pTGI (converted); in short: as §2
# MDA-MB-435 = assay: Cytotoxicity against human MDA-MB-435 cells; settings: for CC50: read-out: pLC50 (the source's name) (converted); for TGI: read-out: pTGI (converted); in short: as §2
# HL-60(TB) = assay: Cytotoxicity against human HL-60(TB) cells; settings: for CC50: read-out: pLC50 (the source's name) (converted); for TGI: read-out: pTGI (converted)
# In short: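 Tested within the NCI 60-cell-line screen, with GI50 as the read-out. Values are the average of two independent experiments. The lowest concentration tested was 10 nM.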
structure (smiles),measurement,setting,value
CC1(C)[C@H](O)CC[C@@]2(C)Oc3c(O)cc(/C=C/c4cc(O)c5cc[nH]c5c4)cc3C[C@H]12,GI50,SR,0.123 µM
same,CC50,SR,> 100 µM
same,TGI,SR,21.4 µM
same,GI50,SF-268,0.589 µM
same,CC50,SF-268,79.4 µM
same,TGI,SF-268,26.3 µM
same,GI50,SW-620,0.214 µM
same,CC50,SW-620,6.46 µM
same,TGI,SW-620,1.35 µM
same,GI50,SK-MEL-28,6.17 µM
same,CC50,SK-MEL-28,> 100 µM
same,TGI,SK-MEL-28,> 100 µM
same,GI50,RPMI-8226,0.0158 µM
same,CC50,RPMI-8226,11.5 µM
same,TGI,RPMI-8226,0.0661 µM
same,GI50,Malme-3M,3.02 µM
same,CC50,Malme-3M,60.3 µM
same,TGI,Malme-3M,17 µM
same,GI50,SN12C,10.2 µM
same,LC50,SN12C,> 100 µM
same,TGI,SN12C,63.1 µM
same,GI50,HOP-92,0.501 µM
same,CC50,HOP-92,> 100 µM
same,TGI,HOP-92,5.5 µM
same,GI50,[1],0.01 µM
same,LC50,[1],> 100 µM
same,TGI,[1],0.427 µM
same,GI50,IGROV-1,2.51 µM
same,CC50,IGROV-1,97.7 µM
same,TGI,IGROV-1,22.9 µM
same,GI50,786-0,0.0457 µM
same,LC50 (concentration killing 50% of cells),786-0,12.9 µM
same,TGI,786-0,1.17 µM
same,GI50,NCI-H522,1.07 µM
same,CC50,NCI-H522,38 µM
same,TGI,NCI-H522,6.92 µM
same,GI50,PC-3,0.245 µM
same,LC50,PC-3,55 µM
same,TGI,PC-3,4.07 µM
same,GI50,HCT-116,0.617 µM
same,CC50,HCT-116,8.13 µM
same,TGI,HCT-116,2.45 µM
same,GI50,MDA-MB-435,0.661 µM
same,CC50,MDA-MB-435,51.3 µM
same,TGI,MDA-MB-435,9.55 µM
same,GI50,HL-60(TB),0.0437 µM
same,CC50,HL-60(TB),> 100 µM
same,TGI,HL-60(TB),4.79 µM
COc1cc(/C=C/c2cc(OC)c3c(CC=C(C)C)c[nH]c3c2)cc2c1O[C@]1(C)CC[C@@H](O)C(C)(C)[C@H]1C2,GI50,SR,0.324 µM
same,CC50,SR,> 100 µM
same,TGI,SR,5.5 µM
same,GI50,SF-268,1.12 µM
same,CC50,SF-268,91.2 µM
same,TGI,SF-268,14.5 µM
same,GI50,SW-620,0.288 µM
same,CC50,SW-620,4.07 µM
same,TGI,SW-620,1.12 µM
same,GI50,SK-MEL-28,0.347 µM
same,CC50,SK-MEL-28,15.8 µM
same,TGI,SK-MEL-28,2.24 µM
same,GI50,RPMI-8226,0.0776 µM
same,TGI,RPMI-8226,0.355 µM
same,GI50,Malme-3M,2 µM
same,CC50,Malme-3M,91.2 µM
same,TGI,Malme-3M,8.71 µM
same,GI50,SN12C,2.51 µM
same,LC50,SN12C,52.5 µM
same,TGI,SN12C,19.1 µM
same,GI50,HOP-92,0.178 µM
same,CC50,HOP-92,93.3 µM
same,TGI,HOP-92,5.62 µM
same,GI50,[1],0.0537 µM
same,LC50,[1],> 100 µM
same,TGI,[1],0.692 µM
same,GI50,IGROV-1,1.66 µM
same,CC50,IGROV-1,> 100 µM
same,TGI,IGROV-1,41.7 µM
same,GI50,786-0,0.0501 µM
same,LC50 (concentration killing 50% of cells),786-0,0.891 µM
same,TGI,786-0,0.302 µM
same,GI50,NCI-H522,0.646 µM
same,CC50,NCI-H522,5.25 µM
same,TGI,NCI-H522,2 µM
same,GI50,PC-3,0.24 µM
same,LC50,PC-3,> 100 µM
same,TGI,PC-3,17.4 µM
same,GI50,HCT-116,0.417 µM
same,CC50,HCT-116,57.5 µM
same,TGI,HCT-116,12.6 µM
same,GI50,MDA-MB-435,0.646 µM
same,CC50,MDA-MB-435,74.1 µM
same,TGI,MDA-MB-435,9.12 µM
same,GI50,HL-60(TB),0.191 µM
same,CC50,HL-60(TB),85.1 µM
same,TGI,HL-60(TB),2.45 µM
COc1cc(/C=C/c2cc(O)c3c(c2)C[C@@H]2C(C)(C)[C@H](O)CC[C@@]2(C)O3)cc2[nH]cc(CC=C(C)C)c12,GI50,SR,0.155 µM
same,CC50,SR,> 100 µM
same,TGI,SR,32.4 µM
same,GI50,SF-268,0.851 µM
same,CC50,SF-268,69.2 µM
same,TGI,SF-268,38.9 µM
same,GI50,SW-620,0.302 µM
same,CC50,SW-620,21.4 µM
same,TGI,SW-620,4.27 µM
same,GI50,SK-MEL-28,0.676 µM
same,CC50,SK-MEL-28,46.8 µM
same,TGI,SK-MEL-28,10.7 µM
same,GI50,RPMI-8226,0.0112 µM
same,CC50,RPMI-8226,> 100 µM
same,TGI,RPMI-8226,0.417 µM
same,GI50,Malme-3M,5.37 µM
same,CC50,Malme-3M,> 100 µM
same,TGI,Malme-3M,31.6 µM
same,GI50,SN12C,8.51 µM
same,LC50,SN12C,75.9 µM
same,TGI,SN12C,45.7 µM
same,GI50,HOP-92,1.15 µM
same,CC50,HOP-92,81.3 µM
same,TGI,HOP-92,22.9 µM
same,GI50,[1],0.01 µM
same,LC50,[1],> 100 µM
same,TGI,[1],0.977 µM
same,GI50,IGROV-1,5.01 µM
same,CC50,IGROV-1,89.1 µM
same,TGI,IGROV-1,45.7 µM
same,GI50,786-0,0.01 µM
same,LC50 (concentration killing 50% of cells),786-0,21.4 µM
same,TGI,786-0,2.45 µM
same,GI50,NCI-H522,1.66 µM
same,CC50,NCI-H522,20.9 µM
same,TGI,NCI-H522,7.24 µM
same,GI50,PC-3,1.32 µM
same,LC50,PC-3,> 100 µM
same,TGI,PC-3,43.7 µM
same,GI50,HCT-116,0.339 µM
same,CC50,HCT-116,64.6 µM
same,TGI,HCT-116,36.3 µM
same,GI50,MDA-MB-435,0.437 µM
same,CC50,MDA-MB-435,95.5 µM
same,TGI,MDA-MB-435,38 µM
same,GI50,HL-60(TB),0.0646 µM
same,CC50,HL-60(TB),79.4 µM
same,TGI,HL-60(TB),18.2 µM
